Measured values taken from ChEMBL document CHEMBL4325867, “Synthesis and biological evaluation of novel H6 analogues as drug resistance reversal agents” (Eur J Med Chem, 2019).
Values belong to the compound of their own block, whether it stands above or below them.

Experiments:
[1] = molecular target: T1, ATP-dependent translocase ABCB1 (Homo sapiens, UniProt P08183); assay: Reversal of P-gp-mediated drug resistance in human KBV cells assessed as potentiation of paclitaxel-induced cytotoxicity by measuring cell survival at 5 uM after 72 hrs by MTT assay (reference value: 98 +/- 19%); assay type: cell-based
[2] = Cytotoxicity against human KBV cells assessed as cell survival at 5 uM after 72 hrs by MTT assay relative to control; assay type: cell-based; details: read-out: Survival
Summary of the method: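 KBV cells (RPMI-1640 with 10% heat-inactivated FCS, 37 °C, 5% CO2, log-phase) were seeded in 96-well plates and exposed to compound alone at 5 µM for 72 h. MTT was added and incubated, then DMSO was added. OD was read at 570 nm and survival rate was calculated.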

[3] = n-octanol/aqueous buffer solution partition coefficient, log P of the compound at pH 6.8 after 4 hrs by HPLC method; assay type: physicochemical
Summary of the method: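 Shake-flask partition between n-octanol and pH 6.8 buffer at a 1:1 ratio, room temperature, shaken 4 h. Compound concentration in each phase measured by HPLC.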

[4] = molecular target: T1, ATP-dependent translocase ABCB1; assay: Reversal of P-gp-mediated drug resistance in human KBV cells assessed as potentiation of paclitaxel-induced cytotoxicity by measuring fold reduction in paclitaxel IC50 at 10 uM after 72 hrs by MTT assay relative to paclitaxel alone; assay type: cell-based
Summary of the method: (§1)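 KBV cells cultured in RPMI-1640 with 10% heat-inactivated fetal calf serum at 37°C, 5% CO2, and used in log phase. Seeded in 96-well plates. Exposed to paclitaxel with or without modulator (5 or 10 µM) for 24, 48 or 72 h. MTT added, formazan dissolved in DMSO, OD read at 570 nm. Survival rate used to derive paclitaxel IC50. RF taken as the fold reduction of IC50 relative to paclitaxel alone.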

[5] = molecular target: T1, ATP-dependent translocase ABCB1; assay: Reversal of P-gp-mediated drug resistance in human KBV cells assessed as potentiation of paclitaxel-induced cytotoxicity by measuring fold reduction in paclitaxel IC50 at 5 uM after 72 hrs by MTT assay relative to paclitaxel alone; assay type: cell-based; summary of the method: as §1

T1 sequence (P08183 whole entry): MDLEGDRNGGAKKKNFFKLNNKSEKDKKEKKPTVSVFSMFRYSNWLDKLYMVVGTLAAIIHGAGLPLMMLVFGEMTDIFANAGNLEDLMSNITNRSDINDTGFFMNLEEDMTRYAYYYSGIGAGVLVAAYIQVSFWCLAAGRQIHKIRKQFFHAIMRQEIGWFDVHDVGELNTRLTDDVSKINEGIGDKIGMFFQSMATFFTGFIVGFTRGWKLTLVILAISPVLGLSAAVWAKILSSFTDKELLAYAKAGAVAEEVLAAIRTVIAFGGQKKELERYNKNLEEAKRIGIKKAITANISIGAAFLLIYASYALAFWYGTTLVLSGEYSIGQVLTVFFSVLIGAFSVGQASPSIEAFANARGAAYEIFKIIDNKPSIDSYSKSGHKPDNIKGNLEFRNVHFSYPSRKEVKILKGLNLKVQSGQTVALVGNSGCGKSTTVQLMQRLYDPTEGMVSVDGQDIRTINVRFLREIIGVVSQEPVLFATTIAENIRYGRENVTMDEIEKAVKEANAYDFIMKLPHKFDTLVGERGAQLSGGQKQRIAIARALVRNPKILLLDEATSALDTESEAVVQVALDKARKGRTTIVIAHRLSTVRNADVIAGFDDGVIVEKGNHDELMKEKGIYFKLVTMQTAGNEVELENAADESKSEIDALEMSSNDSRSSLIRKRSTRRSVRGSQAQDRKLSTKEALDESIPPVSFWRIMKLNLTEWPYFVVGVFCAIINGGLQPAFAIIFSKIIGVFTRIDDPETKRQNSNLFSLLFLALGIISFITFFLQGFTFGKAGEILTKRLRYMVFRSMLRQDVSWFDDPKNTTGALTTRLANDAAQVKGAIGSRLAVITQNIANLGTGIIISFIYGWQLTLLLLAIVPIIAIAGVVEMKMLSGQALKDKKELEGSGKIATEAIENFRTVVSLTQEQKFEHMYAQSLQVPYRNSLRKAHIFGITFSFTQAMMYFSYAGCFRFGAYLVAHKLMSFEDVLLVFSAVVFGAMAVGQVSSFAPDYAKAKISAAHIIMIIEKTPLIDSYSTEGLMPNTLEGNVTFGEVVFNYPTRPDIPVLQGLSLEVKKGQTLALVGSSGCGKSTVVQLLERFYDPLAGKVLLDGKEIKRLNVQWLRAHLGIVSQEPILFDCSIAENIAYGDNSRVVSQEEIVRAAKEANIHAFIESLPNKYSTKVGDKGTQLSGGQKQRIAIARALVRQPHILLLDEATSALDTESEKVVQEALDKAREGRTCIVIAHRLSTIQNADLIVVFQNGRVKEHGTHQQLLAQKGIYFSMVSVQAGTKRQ

SMILES: CC1(C)CC[C@]2(C(=O)On3nnc4ccc(Cl)cc43)CC[C@]3(C)C(C(=O)C[C@@H]4[C@@]5(C)CCC(=O)[C@@](C)(CO)[C@@H]5CC[C@]43C)[C@@H]2C1 (stereo partly drawn)
- Survival [1]: 112%
- viability at 72 h, 5 µM [2]: 98%
- logD at 4 h [3]: 0.1

SMILES: CC1(C)CC[C@]2(C(=O)O)CC[C@]3(C)C(=CC[C@@H]4[C@@]5(C)Cc6nccnc6[C@@](C)(COC(=O)C6CCCCC6C(=O)O)[C@@H]5CC[C@]43C)[C@@H]2C1 (stereo partly drawn)
- Survival [1]: 100%
- viability at 72 h, 5 µM [2]: 95%
- logD at 4 h [3]: -0.33

SMILES: COc1ccc(CCN(C)CCCC(C#N)(c2ccc(OC)c(OC)c2)C(C)C)cc1OC (stereo not drawn)
- Survival [1]: 23%

SMILES: CC1(C)CC[C@]2(C(=O)OCCOC(=O)[C@]34CCC(C)(C)C[C@H]3C3=CC[C@@H]5[C@@]6(C)CC[C@H](O)[C@@](C)(CO)[C@@H]6CC[C@@]5(C)[C@]3(C)CC4)CC[C@]3(C)C(=CC[C@@H]4[C@@]5(C)CC[C@H](O)[C@@](C)(CO)[C@@H]5CC[C@]43C)[C@@H]2C1
- Survival [1]: 37%
- viability at 72 h, 5 µM [2]: 136%

SMILES: CC1(C)CC[C@]2(C(=O)OCCCCCOC(=O)[C@]34CCC(C)(C)C[C@H]3C3=CC[C@@H]5[C@@]6(C)CC[C@H](O)[C@@](C)(CO)[C@@H]6CC[C@@]5(C)[C@]3(C)CC4)CC[C@]3(C)C(=CC[C@@H]4[C@@]5(C)CC[C@H](O)[C@@](C)(CO)[C@@H]5CC[C@]43C)[C@@H]2C1
- Survival [1]: 42%
- viability at 72 h, 5 µM [2]: 123%

SMILES: COC(=O)CCC(=O)NOC(=O)[C@]12CCC(C)(C)C[C@H]1C1=CC[C@@H]3[C@@]4(C)Cc5nccnc5[C@@](C)(CO)[C@@H]4CC[C@@]3(C)[C@]1(C)CC2
- Survival [1]: 32%
- viability at 72 h, 5 µM [2]: 86%
- logD at 4 h [3]: -1.24

SMILES: CC1(C)CC[C@]2(C(=O)OCCN)CC[C@]3(C)C(=CC[C@@H]4[C@@]5(C)Cc6nccnc6[C@@](C)(CO)[C@@H]5CC[C@]43C)[C@@H]2C1
- Survival [1]: 24%
- viability at 72 h, 5 µM [2]: 116%
- logD at 4 h [3]: 0.36

SMILES: CC1(C)CC[C@]2(C(=O)N[C@@H](Cc3ccccc3)C(=O)O)CC[C@]3(C)C(=CC[C@@H]4[C@@]5(C)Cc6nccnc6[C@@](C)(CO)[C@@H]5CC[C@]43C)[C@@H]2C1
- Survival [1]: 129%
- viability at 72 h, 5 µM [2]: 94%
- logD at 4 h [3]: -0.32

SMILES: CC1(C)CC[C@]2(C(=O)OCCCCOC(=O)[C@]34CCC(C)(C)C[C@H]3C3=CC[C@@H]5[C@@]6(C)CC[C@H](O)[C@@](C)(CO)[C@@H]6CC[C@@]5(C)[C@]3(C)CC4)CC[C@]3(C)C(=CC[C@@H]4[C@@]5(C)CC[C@H](O)[C@@](C)(CO)[C@@H]5CC[C@]43C)[C@@H]2C1
- Survival [1]: 44%
- viability at 72 h, 5 µM [2]: 92%

SMILES: CC1(C)CC[C@]2(C(=O)On3nnc4ccccc43)CC[C@]3(C)C(C(=O)C[C@@H]4[C@@]5(C)CCC(=O)[C@@](C)(CO)[C@@H]5CC[C@]43C)[C@@H]2C1 (stereo partly drawn)
- Survival [1]: 127%
- viability at 72 h, 5 µM [2]: 110%
- logD at 4 h [3]: 0.14

SMILES: CC1(C)CC[C@]2(C(=O)OCCCOC(=O)[C@]34CCC(C)(C)C[C@H]3C3=CC[C@@H]5[C@@]6(C)CC[C@H](O)[C@@](C)(CO)[C@@H]6CC[C@@]5(C)[C@]3(C)CC4)CC[C@]3(C)C(=CC[C@@H]4[C@@]5(C)CC[C@H](O)[C@@](C)(CO)[C@@H]5CC[C@]43C)[C@@H]2C1
- Survival [1]: 45%
- viability at 72 h, 5 µM [2]: 107%

SMILES: CC1(C)CC[C@]2(C(=O)N[C@@H](CO)C(=O)O)CC[C@]3(C)C(=CC[C@@H]4[C@@]5(C)Cc6nccnc6[C@@](C)(CO)[C@@H]5CC[C@]43C)[C@@H]2C1
- Survival [1]: 76%
- viability at 72 h, 5 µM [2]: 102%
- logD at 4 h [3]: -0.11

SMILES: CC1(C)CC[C@]2(C(=O)O)CC[C@]3(C)C(=CC[C@@H]4[C@@]5(C)Cc6nccnc6[C@@](C)(COC(=O)c6ccccc6C(=O)O)[C@@H]5CC[C@]43C)[C@@H]2C1
- Survival [1]: 85%
- viability at 72 h, 5 µM [2]: 116%
- logD at 4 h [3]: -0.66

SMILES: COc1cc2c(cc1OC)CN(CCc1ccc(NC(=O)c3cc(OC)c(OC)cc3NC(=O)c3cnc4ccccc4c3)cc1)CC2
- fold change (FC) [4]: 89.41
- fold change (FC) [5]: 75.95

- logD at 4 h [3]: -0.4
SMILES: CC1(C)CC[C@]2(C(=O)n3ccnc3)CC[C@]3(C)C(=CC[C@@H]4[C@@]5(C)CC[C@H](O)[C@@](C)(CO)[C@@H]5CC[C@]43C)[C@@H]2C1

SMILES: CSCC[C@H](NC(=O)[C@]12CCC(C)(C)C[C@H]1C1=CC[C@@H]3[C@@]4(C)Cc5nccnc5[C@@](C)(CO)[C@@H]4CC[C@@]3(C)[C@]1(C)CC2)C(=O)O
- Survival [1]: 94%
- viability at 72 h, 5 µM [2]: 94%
- logD at 4 h [3]: -0.2

SMILES: CC1(C)CC[C@]2(C(=O)NCC(=O)O)CC[C@]3(C)C(=CC[C@@H]4[C@@]5(C)Cc6nccnc6[C@@](C)(CO)[C@@H]5CC[C@]43C)[C@@H]2C1
- Survival [1]: 101%
- viability at 72 h, 5 µM [2]: 96%
- logD at 4 h [3]: -0.43

SMILES: CC1(C)CC[C@]2(C(=O)N[C@@H](CC(=O)O)C(=O)O)CC[C@]3(C)C(=CC[C@@H]4[C@@]5(C)Cc6nccnc6[C@@](C)(CO)[C@@H]5CC[C@]43C)[C@@H]2C1
- Survival [1]: 81%
- viability at 72 h, 5 µM [2]: 90%
- logD at 4 h [3]: -0.39

SMILES: CC1(C)CC[C@]2(C(=O)On3nnc4ccc(Cl)cc43)CC[C@]3(C)C(=CC[C@@H]4[C@@]5(C)CC[C@H](O)[C@@](C)(CO)[C@@H]5CC[C@]43C)[C@@H]2C1
- Survival [1]: 111%
- viability at 72 h, 5 µM [2]: 97%
- logD at 4 h [3]: -0.75

SMILES: CC1(C)CC[C@]2(C(=O)N3CCC[C@H]3C(=O)O)CC[C@]3(C)C(=CC[C@@H]4[C@@]5(C)Cc6nccnc6[C@@](C)(CO)[C@@H]5CC[C@]43C)[C@@H]2C1
- Survival [1]: 91%
- viability at 72 h, 5 µM [2]: 121%
- logD at 4 h [3]: 0.38

SMILES: CC(C)[C@H](NC(=O)[C@]12CCC(C)(C)C[C@H]1C1=CC[C@@H]3[C@@]4(C)Cc5nccnc5[C@@](C)(CO)[C@@H]4CC[C@@]3(C)[C@]1(C)CC2)C(=O)O
- Survival [1]: 114%
- viability at 72 h, 5 µM [2]: 83%
- logD at 4 h [3]: -0.78

SMILES: Cl.Cl.Cl.O[C@@H](COc1cccc2ncccc12)CN1CCN([C@@H]2c3ccccc3[C@@H]3[C@H](c4ccccc42)C3(F)F)CC1 [ZOSUQUIDAR TRIHYDROCHLORIDE]
- fold change (FC) [4]: 114.11
- fold change (FC) [5]: 32.5

SMILES: C[C@H](NC(=O)[C@]12CCC(C)(C)C[C@H]1C1=CC[C@@H]3[C@@]4(C)Cc5nccnc5[C@@](C)(CO)[C@@H]4CC[C@@]3(C)[C@]1(C)CC2)C(=O)O
- Survival [1]: 264%
- viability at 72 h, 5 µM [2]: 98%
- logD at 4 h [3]: -1.07

SMILES: CC1(C)CC[C@]2(C(=O)N[C@@H](Cc3ccc(O)cc3)C(=O)O)CC[C@]3(C)C(=CC[C@@H]4[C@@]5(C)Cc6nccnc6[C@@](C)(CO)[C@@H]5CC[C@]43C)[C@@H]2C1
- Survival [1]: 68%
- viability at 72 h, 5 µM [2]: 76%
- logD at 4 h [3]: -0.03

SMILES: CC1(C)CC[C@]2(C(=O)O)CC[C@]3(C)C(=CC[C@@H]4[C@@]5(C)Cc6nccnc6[C@@](C)(CO)[C@@H]5CC[C@]43C)[C@@H]2C1
- Survival [1]: 61%
- viability at 72 h, 5 µM [2]: 89%
- logD at 4 h [3]: 0.24

SMILES: CC1(C)CC[C@]2(C(=O)On3nnc4cccnc43)CC[C@]3(C)C(=CC[C@@H]4[C@@]5(C)CC[C@H](O)[C@@](C)(CO)[C@@H]5CC[C@]43C)[C@@H]2C1
- Survival [1]: 115%
- viability at 72 h, 5 µM [2]: 94%
- logD at 4 h [3]: -0.23

SMILES: CC1(C)CC[C@]2(C(=O)N[C@@H](CCC(=O)O)C(=O)O)CC[C@]3(C)C(=CC[C@@H]4[C@@]5(C)Cc6nccnc6[C@@](C)(CO)[C@@H]5CC[C@]43C)[C@@H]2C1
- Survival [1]: 80%
- viability at 72 h, 5 µM [2]: 91%
- logD at 4 h [3]: -0.66

SMILES: CC1(C)CC[C@]2(C(=O)ONC(=O)CCC(=O)O)CC[C@]3(C)C(=CC[C@@H]4[C@@]5(C)Cc6nccnc6[C@@](C)(CO)[C@@H]5CC[C@]43C)[C@@H]2C1
- Survival [1]: 112%
- viability at 72 h, 5 µM [2]: 89%
- logD at 4 h [3]: -0.78

SMILES: CC1(C)CC[C@]2(C(=O)O)CC[C@]3(C)C(=CC[C@@H]4[C@@]5(C)CC[C@H](O)[C@@](C)(CO)[C@@H]5CC[C@]43C)[C@@H]2C1 [HEDERAGENIN]
- Survival [1]: 100%

SMILES: CC1(C)CC[C@]2(C(=O)O)CC[C@]3(C)C(=CC[C@@H]4[C@@]5(C)Cc6nccnc6[C@@](C)(COC(=O)CCC(=O)O)[C@@H]5CC[C@]43C)[C@@H]2C1
- Survival [1]: 102%
- viability at 72 h, 5 µM [2]: 96%
- logD at 4 h [3]: -0.28

SMILES: CC(C)C[C@H](NC(=O)[C@]12CCC(C)(C)C[C@H]1C1=CC[C@@H]3[C@@]4(C)Cc5nccnc5[C@@](C)(CO)[C@@H]4CC[C@@]3(C)[C@]1(C)CC2)C(=O)O
- Survival [1]: 76%
- viability at 72 h, 5 µM [2]: 130%
- logD at 4 h [3]: 0.08

SMILES: CC1(C)CC[C@]2(C(=O)O)CC[C@]3(C)C(C(=O)C[C@@H]4[C@@]5(C)CCC(=O)[C@@](C)(CO)[C@@H]5CC[C@]43C)[C@@H]2C1 (stereo partly drawn)
- Survival [1]: 104%
- viability at 72 h, 5 µM [2]: 102%
